{
  "source": "ChEMBL document CHEMBL5303300",
  "about": "“EUbOPEN Chemogenomics Library - Multiplex” (2023)",
  "system": "U2OS",
  "experiment": "Multiplex assay against U2OS",
  "format": "toxicity, cell-based",
  "settings": "human, number of replicates 2",
  "outline": "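With compound added, live cells were imaged on a CQ1 microscope at 37°C and 5% CO2; staining with Hoechst33342, BioTracker Green Microtubule Cytoskeleton Dye, MitoTracker Red and Annexin V Alexa Fluor 680 had been done at seeding. The CellPathfinder machine-learning gating scheme split cells into Hoechst high-intensity objects or normal cells, normal cells into healthy, pyknosed or fragmented nuclei, and pyknosed cells into mitotic or apoptotic. The tubulin, mitochondrial-mass and membrane-permeability phenotypes are per cents of healthy-nucleus cells.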",
  "key": {"[1]": {"settings": "12 h, 1 µM, compound concentration 1 uM"}, "[2]": {"settings": "12 h, 10 µM, compound concentration 10 uM"}, "[3]": {"settings": "24 h, 1 µM, compound concentration 1 uM"}, "[4]": {"settings": "24 h, 10 µM, compound concentration 10 uM"}, "[5]": {"settings": "48 h, 1 µM, compound concentration 1 uM"}, "[6]": {"settings": "48 h, 10 µM, compound concentration 10 uM"}},
  "note": "Several values for one entry are separate records, joined by “and”; a condition that tells them apart may be missing. Equal values may be shown once.",
  "data": [
    {"molecule": "CN[C@@H]1CC[C@@H](c2ccc(Cl)c(Cl)c2)c2ccccc21.Cl", "values": [
      {"measurement": "Population Apoptotic (%)", "setting": "[1]", "result": "66% and 62%"},
      {"measurement": "Population Fragmented Nuclei (%)", "setting": "[1]", "result": "4% and 9%"},
      {"measurement": "Population Healthy Nuclei (%)", "setting": "[1]", "result": "82% and 78%"},
      {"measurement": "Population Hoechst High Intensity Objects (%)", "setting": "[1]", "result": 0, "unit": "%"},
      {"measurement": "Population Membrane Permeable-Phenotype (%)", "setting": "[1]", "result": "4% and 9%"},
      {"measurement": "Population Mitotic Cells (%)", "setting": "[1]", "result": "33% and 37%"},
      {"measurement": "Population Normal (%)", "setting": "[1]", "result": 100, "unit": "%"},
      {"measurement": "Population Pyknosed Nuclei (%)", "setting": "[1]", "result": "13% and 12%"},
      {"measurement": "Population Tubulin-Different-Phenotype (%)", "setting": "[1]", "result": "52% and 43%"},
      {"measurement": "Population Apoptotic (%)", "setting": "[2]", "result": "83% and 60%"},
      {"measurement": "Population Healthy Nuclei (%)", "setting": "[2]", "result": "33% and 57%"},
      {"measurement": "Population Hoechst High Intensity Objects (%)", "setting": "[2]", "result": 0, "unit": "%"},
      {"measurement": "Population Membrane Permeable-Phenotype (%)", "setting": "[2]", "result": 30, "unit": "%"},
      {"measurement": "Population Mitochondria Different-Phenotype (%)", "setting": "[2]", "result": "53% and 50%"},
      {"measurement": "Population Mitotic Cells (%)", "setting": "[2]", "result": "16% and 40%"},
      {"measurement": "Population Normal (%)", "setting": "[2]", "result": 100, "unit": "%"},
      {"measurement": "Population Pyknosed Nuclei (%)", "setting": "[2]", "result": "30% and 32%"},
      {"measurement": "Population Tubulin-Different-Phenotype (%)", "setting": "[2]", "result": "84% and 73%"},
      {"measurement": "Population Apoptotic (%)", "setting": "[3]", "result": "60% and 71%"},
      {"measurement": "Population Fragmented Nuclei (%)", "setting": "[3]", "result": "1% and 7%"},
      {"measurement": "Population Healthy Nuclei (%)", "setting": "[3]", "result": "84% and 81%"},
      {"measurement": "Population Hoechst High Intensity Objects (%)", "setting": "[3]", "result": 0, "unit": "%"},
      {"measurement": "Population Membrane Permeable-Phenotype (%)", "setting": "[3]", "result": "2% and 1%"},
      {"measurement": "Population Mitochondria Different-Phenotype (%)", "setting": "[3]", "result": "6% and 1%"},
      {"measurement": "Population Mitotic Cells (%)", "setting": "[3]", "result": "39% and 28%"},
      {"measurement": "Population Normal (%)", "setting": "[3]", "result": 100, "unit": "%"},
      {"measurement": "Population Pyknosed Nuclei (%)", "setting": "[3]", "result": "14% and 10%"},
      {"measurement": "Population Tubulin-Different-Phenotype (%)", "setting": "[3]", "result": "63% and 33%"},
      {"measurement": "Population Apoptotic (%)", "setting": "[4]", "result": "90% and 75%"},
      {"measurement": "Population Hoechst High Intensity Objects (%)", "setting": "[4]", "result": 0, "unit": "%"},
      {"measurement": "Population Membrane Permeable-Phenotype (%)", "setting": "[4]", "result": "42% and 33%"},
      {"measurement": "Population Mitochondria Different-Phenotype (%)", "setting": "[4]", "result": "100% and 63%"},
      {"measurement": "Population Mitotic Cells (%)", "setting": "[4]", "result": "10% and 25%"},
      {"measurement": "Population Normal (%)", "setting": "[4]", "result": 100, "unit": "%"},
      {"measurement": "Population Pyknosed Nuclei (%)", "setting": "[4]", "result": "50% and 35%"},
      {"measurement": "Population Tubulin-Different-Phenotype (%)", "setting": "[4]", "result": "100% and 75%"},
      {"measurement": "Population Apoptotic (%)", "setting": "[5]", "result": "85% and 52%"},
      {"measurement": "Population Fragmented Nuclei (%)", "setting": "[5]", "result": 2, "unit": "%"},
      {"measurement": "Population Healthy Nuclei (%)", "setting": "[5]", "result": "85% and 76%"},
      {"measurement": "Population Hoechst High Intensity Objects (%)", "setting": "[5]", "result": 0, "unit": "%"},
      {"measurement": "Population Membrane Permeable-Phenotype (%)", "setting": "[5]", "result": 1, "unit": "%"},
      {"measurement": "Population Mitochondria Different-Phenotype (%)", "setting": "[5]", "result": "3% and 1%"},
      {"measurement": "Population Normal (%)", "setting": "[5]", "result": "99% and 100%"},
      {"measurement": "Population Pyknosed Nuclei (%)", "setting": "[5]", "result": "11% and 20%"},
      {"measurement": "Population Tubulin-Different-Phenotype (%)", "setting": "[5]", "result": "72% and 37%"},
      {"measurement": "Population Apoptotic (%)", "setting": "[6]", "result": "88% and 79%"},
      {"measurement": "Population Fragmented Nuclei (%)", "setting": "[6]", "result": "31% and 16%"},
      {"measurement": "Population Hoechst High Intensity Objects (%)", "setting": "[6]", "result": 0, "unit": "%"},
      {"measurement": "Population Membrane Permeable-Phenotype (%)", "setting": "[6]", "result": "40% and 45%"},
      {"measurement": "Population Mitochondria Different-Phenotype (%)", "setting": "[6]", "result": "60% and 65%"},
      {"measurement": "Population Mitotic Cells (%)", "setting": "[6]", "result": "11% and 20%"},
      {"measurement": "Population Normal (%)", "setting": "[6]", "result": 100, "unit": "%"},
      {"measurement": "Population Pyknosed Nuclei (%)", "setting": "[6]", "result": "57% and 37%"},
      {"measurement": "Population Tubulin-Different-Phenotype (%)", "setting": "[6]", "result": "100% and 74%"}
    ]},
    {"molecule": "Cc1onc(-c2ccccc2Cl)c1C(=O)N(C)c1ccc(Cl)cc1", "values": [
      {"measurement": "Population Apoptotic (%)", "setting": "[1]", "result": "60% and 64%"},
      {"measurement": "Population Healthy Nuclei (%)", "setting": "[1]", "result": "57% and 80%"},
      {"measurement": "Population Hoechst High Intensity Objects (%)", "setting": "[1]", "result": 0, "unit": "%"},
      {"measurement": "Population Mitochondria Different-Phenotype (%)", "setting": "[1]", "result": "20% and 0%"},
      {"measurement": "Population Mitotic Cells (%)", "setting": "[1]", "result": "40% and 35%"},
      {"measurement": "Population Normal (%)", "setting": "[1]", "result": 100, "unit": "%"},
      {"measurement": "Population Pyknosed Nuclei (%)", "setting": "[1]", "result": "14% and 17%"},
      {"measurement": "Population Tubulin-Different-Phenotype (%)", "setting": "[1]", "result": "65% and 85%"},
      {"measurement": "Population Apoptotic (%)", "setting": "[2]", "result": "33% and 73%"},
      {"measurement": "Population Healthy Nuclei (%)", "setting": "[2]", "result": "52% and 83%"},
      {"measurement": "Population Hoechst High Intensity Objects (%)", "setting": "[2]", "result": 0, "unit": "%"},
      {"measurement": "Population Membrane Permeable-Phenotype (%)", "setting": "[2]", "result": "0% and 4%"},
      {"measurement": "Population Mitochondria Different-Phenotype (%)", "setting": "[2]", "result": 0, "unit": "%"},
      {"measurement": "Population Mitotic Cells (%)", "setting": "[2]", "result": "66% and 26%"},
      {"measurement": "Population Normal (%)", "setting": "[2]", "result": 100, "unit": "%"},
      {"measurement": "Population Pyknosed Nuclei (%)", "setting": "[2]", "result": "13% and 12%"},
      {"measurement": "Population Tubulin-Different-Phenotype (%)", "setting": "[2]", "result": "88% and 70%"},
      {"measurement": "Population Apoptotic (%)", "setting": "[3]", "result": "50% and 45%"},
      {"measurement": "Population Healthy Nuclei (%)", "setting": "[3]", "result": "72% and 85%"},
      {"measurement": "Population Hoechst High Intensity Objects (%)", "setting": "[3]", "result": 0, "unit": "%"},
      {"measurement": "Population Mitochondria Different-Phenotype (%)", "setting": "[3]", "result": "13% and 0%"},
      {"measurement": "Population Mitotic Cells (%)", "setting": "[3]", "result": "50% and 54%"},
      {"measurement": "Population Normal (%)", "setting": "[3]", "result": "100% and 99%"},
      {"measurement": "Population Pyknosed Nuclei (%)", "setting": "[3]", "result": "10% and 12%"},
      {"measurement": "Population Tubulin-Different-Phenotype (%)", "setting": "[3]", "result": "68% and 86%"},
      {"measurement": "Population Apoptotic (%)", "setting": "[4]", "result": "22% and 41%"},
      {"measurement": "Population Healthy Nuclei (%)", "setting": "[4]", "result": "67% and 85%"},
      {"measurement": "Population Hoechst High Intensity Objects (%)", "setting": "[4]", "result": 0, "unit": "%"},
      {"measurement": "Population Membrane Permeable-Phenotype (%)", "setting": "[4]", "result": 3, "unit": "%"},
      {"measurement": "Population Mitochondria Different-Phenotype (%)", "setting": "[4]", "result": 1, "unit": "%"},
      {"measurement": "Population Mitotic Cells (%)", "setting": "[4]", "result": "77% and 58%"},
      {"measurement": "Population Normal (%)", "setting": "[4]", "result": 100, "unit": "%"},
      {"measurement": "Population Pyknosed Nuclei (%)", "setting": "[4]", "result": "9% and 10%"},
      {"measurement": "Population Tubulin-Different-Phenotype (%)", "setting": "[4]", "result": "77% and 73%"},
      {"measurement": "Population Apoptotic (%)", "setting": "[5]", "result": "60% and 56%"},
      {"measurement": "Population Healthy Nuclei (%)", "setting": "[5]", "result": "75% and 91%"},
      {"measurement": "Population Hoechst High Intensity Objects (%)", "setting": "[5]", "result": 0, "unit": "%"},
      {"measurement": "Population Membrane Permeable-Phenotype (%)", "setting": "[5]", "result": "8% and 2%"},
      {"measurement": "Population Mitochondria Different-Phenotype (%)", "setting": "[5]", "result": "3% and 0%"},
      {"measurement": "Population Mitotic Cells (%)", "setting": "[5]", "result": "40% and 43%"},
      {"measurement": "Population Normal (%)", "setting": "[5]", "result": "100% and 99%"},
      {"measurement": "Population Pyknosed Nuclei (%)", "setting": "[5]", "result": 6, "unit": "%"},
      {"measurement": "Population Tubulin-Different-Phenotype (%)", "setting": "[5]", "result": "74% and 88%"},
      {"measurement": "Population Apoptotic (%)", "setting": "[6]", "result": "30% and 56%"},
      {"measurement": "Population Healthy Nuclei (%)", "setting": "[6]", "result": "76% and 89%"},
      {"measurement": "Population Hoechst High Intensity Objects (%)", "setting": "[6]", "result": 0, "unit": "%"},
      {"measurement": "Population Membrane Permeable-Phenotype (%)", "setting": "[6]", "result": "0% and 1%"},
      {"measurement": "Population Mitochondria Different-Phenotype (%)", "setting": "[6]", "result": "0% and 2%"},
      {"measurement": "Population Mitotic Cells (%)", "setting": "[6]", "result": "70% and 43%"},
      {"measurement": "Population Normal (%)", "setting": "[6]", "result": 100, "unit": "%"},
      {"measurement": "Population Pyknosed Nuclei (%)", "setting": "[6]", "result": "7% and 9%"},
      {"measurement": "Population Tubulin-Different-Phenotype (%)", "setting": "[6]", "result": "88% and 82%"}
    ]}
  ]
}
